# Measured values taken from ChEMBL document CHEMBL1158358, “Synthesis, antimicrobial and cytotoxic activities of some 5-arylidene-4-thioxo-thiazolidine-2-ones” (Eur J Med Chem, 2009).
# How the values were obtained:
# Type in all cases: functional
# [1] = system: Bacillus subtilis; test: Antimicrobial activity against Bacillus subtilis UFPEDA 16 at 300 ug/disk after 24 hrs by disk diffusion method; settings: UFPEDA 16, 24 h, read-out: IZ
# Outline: (§1)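 Preliminary screen by disk diffusion. Paper disks (6 mm) holding 300 µg of compound were placed on agar plates inoculated with a standardized microbial suspension. DMSO-only disks served as negative controls. A mean inhibition zone below 7 mm was scored as no sensitivity. Values are means, n = 3.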
# [2] = system: Enterococcus faecalis; test: Antimicrobial activity against multidrug-resistant Enterococcus faecalis H.C. 21944 isolate after 20 hrs by twofold serial dilution technique; settings: H.C. 21944, 20 h
# Outline: (§2)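 Twofold serial dilution MIC in agar plates against Gram-positive strains and multidrug-resistant clinical isolates. Inoculum applied was 10⁵ CFU/plate. Plates with culture medium plus DMSO served as negative control. MIC was read after incubation at 35 °C for 20 h.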
# [3] = system: Candida albicans; test: Antimicrobial activity against Candida albicans UFPEDA 1007 at 300 ug/disk after 48 hrs by disk diffusion method; settings: UFPEDA 1007, 48 h, read-out: IZ; outline: as §1
# [4] = system: Staphylococcus aureus; test: Antimicrobial activity against multidrug-resistant Staphylococcus aureus H.C. 20905 isolate after 20 hrs by twofold serial dilution technique; settings: H.C. 20905, 20 h; outline: as §2
# [5] = system: Serratia marcescens; test: Antimicrobial activity against Serratia marcescens UFPEDA 398 at 300 ug/disk after 24 hrs by disk diffusion method; settings: UFPEDA 398, 24 h, read-out: IZ; outline: as §1
# [6] = system: Candida albicans; test: Antimicrobial activity against Candida albicans UFPEDA 1007 after 48 hrs by twofold serial dilution technique; settings: UFPEDA 1007, 48 h
# Outline: (§3)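 MIC was determined by twofold serial dilution. Bacteria were tested in plates at 10⁵ CFU/plate and read after 20 h. C. albicans was tested in tubes at 10³ CFU/tube and read after 48 h. All incubations were at 35 °C. Medium plus DMSO served as the negative control.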
# [7] = system: Staphylococcus aureus; test: Antimicrobial activity against multidrug-resistant Staphylococcus aureus H.C. 21036 isolate after 20 hrs by twofold serial dilution technique; settings: H.C. 21036, 20 h; outline: as §2
# [8] = system: NCI-H292; test: Cytotoxicity against human NCI-H292 cells at 1.25 ug/mL after 72 hrs by MTT assay; settings: NCI-H292, 72 h, read-out: GI
# Outline: (§4)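 MTT antiproliferative assay. Cells were diluted to 10⁵ cells/mL in 96-well plates and preincubated for 24 h at 37 °C in humid 5% CO₂. Compounds or vincristine (reference) were then added. Formazan was dissolved and OD read at 540 nm, compared with medium-only control cells. Run in triplicate.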
# [9] = system: Bacillus subtilis; test: Antimicrobial activity against Bacillus subtilis UFPEDA 16 after 20 hrs by twofold serial dilution technique; settings: UFPEDA 16, 20 h; outline: as §3
# [10] = system: Escherichia coli; test: Antimicrobial activity against Escherichia coli UFPEDA 224 at 300 ug/disk after 24 hrs by disk diffusion method; settings: UFPEDA 224, 24 h, read-out: IZ; outline: as §1
# [11] = system: NCI-H292; test: Cytotoxicity against human NCI-H292 cells at 10 ug/mL after 72 hrs by MTT assay; settings: NCI-H292, 72 h, read-out: GI; outline: as §4
# [12] = system: Staphylococcus aureus; test: Antimicrobial activity against multidrug-resistant Staphylococcus aureus H.C. 20981 isolate after 20 hrs by twofold serial dilution technique; settings: H.C. 20981, 20 h; outline: as §2
# [13] = system: Enterococcus faecalis; test: Antimicrobial activity against multidrug-resistant Enterococcus faecalis H.C. 24962 isolate after 20 hrs by twofold serial dilution technique; settings: H.C. 24962, 20 h; outline: as §2
# [14] = system: Mycolicibacterium smegmatis; test: Antimicrobial activity against Mycobacterium smegmatis UFPEDA 71 after 20 hrs by twofold serial dilution technique; settings: UFPEDA 71, 20 h; outline: as §3
# [15] = system: HEp-2; test: Cytotoxicity against human Hep2 cells at 1.25 ug/mL after 72 hrs by MTT assay; settings: HEp-2, 72 h, read-out: GI; outline: as §4
# [16] = system: Micrococcus luteus; test: Antimicrobial activity against Micrococcus luteus UFPEDA 06 at 300 ug/disk after 24 hrs by disk diffusion method; settings: UFPEDA 06, 24 h, read-out: IZ; outline: as §1
# [17] = system: Enterococcus faecalis; test: Antimicrobial activity against Enterococcus faecalis UFPEDA 138 after 20 hrs by twofold serial dilution technique; settings: UFPEDA 138, 20 h; outline: as §3
# [18] = system: Mycolicibacterium smegmatis; test: Antimicrobial activity against Mycobacterium smegmatis UFPEDA 71 at 300 ug/disk after 24 hrs by disk diffusion method; settings: UFPEDA 71, 24 h, read-out: IZ; outline: as §1
# [19] = system: NCI-H292; test: Cytotoxicity against human NCI-H292 cells at 2.5 ug/mL after 72 hrs by MTT assay; settings: NCI-H292, 72 h, read-out: GI; outline: as §4
# [20] = system: Staphylococcus aureus; test: Antimicrobial activity against Staphylococcus aureus UFPEDA 01 after 20 hrs by twofold serial dilution technique; settings: UFPEDA 01, 20 h; outline: as §2
# [21] = system: HEp-2; test: Cytotoxicity against human Hep2 cells at 5 ug/mL after 72 hrs by MTT assay; settings: HEp-2, 72 h, read-out: GI; outline: as §4
# [22] = system: Enterococcus faecalis; test: Antimicrobial activity against Enterococcus faecalis UFPEDA 138 at 300 ug/disk after 24 hrs by disk diffusion method; settings: UFPEDA 138, 24 h, read-out: IZ; outline: as §1
# [23] = system: HEp-2; test: Cytotoxicity against human Hep2 cells at 10 ug/mL after 72 hrs by MTT assay; settings: HEp-2, 72 h, read-out: GI; outline: as §4
# [24] = system: NCI-H292; test: Cytotoxicity against human NCI-H292 cells at 5 ug/mL after 72 hrs by MTT assay; settings: NCI-H292, 72 h, read-out: GI; outline: as §4
# [25] = system: HEp-2; test: Cytotoxicity against human Hep2 cells at 2.5 ug/mL after 72 hrs by MTT assay; settings: HEp-2, 72 h, read-out: GI; outline: as §4
# [26] = system: Staphylococcus aureus; test: Antimicrobial activity against multidrug-resistant Staphylococcus aureus H.C. 20794 isolate after 20 hrs by twofold serial dilution technique; settings: H.C. 20794, 20 h; outline: as §2
# [27] = system: Enterococcus faecalis; test: Antimicrobial activity against multidrug-resistant Enterococcus faecalis H.C. 24708 isolate after 20 hrs by twofold serial dilution technique; settings: H.C. 24708, 20 h; outline: as §2
# [28] = system: Micrococcus luteus; test: Antimicrobial activity against Micrococcus luteus UFPEDA 06 after 20 hrs by twofold serial dilution technique; settings: UFPEDA 06, 20 h; outline: as §3
# [29] = system: Staphylococcus aureus; test: Antimicrobial activity against multidrug-resistant Staphylococcus aureus H.C. 20489 isolate after 20 hrs by twofold serial dilution technique; settings: H.C. 20489, 20 h; outline: as §2
# [30] = system: Pseudomonas aeruginosa; test: Antimicrobial activity against Pseudomonas aeruginosa UFPEDA 39 at 300 ug/disk after 24 hrs by disk diffusion method; settings: UFPEDA 39, 24 h, read-out: IZ; outline: as §1
# [31] = system: Staphylococcus; test: Antimicrobial activity against coagulase-negative Staphylococcus H.A.M. 278 isolate after 20 hrs by twofold serial dilution technique; settings: H.A.M. 278, 20 h; outline: as §3
# [32] = system: Staphylococcus aureus; test: Antimicrobial activity against multidrug-resistant Staphylococcus aureus H.C. 21141 isolate after 20 hrs by twofold serial dilution technique; settings: H.C. 21141, 20 h; outline: as §2
# [33] = system: Enterococcus faecalis; test: Antimicrobial activity against multidrug-resistant Enterococcus faecalis H.C. 21752 isolate after 20 hrs by twofold serial dilution technique; settings: H.C. 21752, 20 h; outline: as §2
# [34] = system: Staphylococcus; test: Antimicrobial activity against coagulase-negative Staphylococcus H.A.M. 338 isolate after 20 hrs by twofold serial dilution technique; settings: H.A.M. 338, 20 h; outline: as §3
# [35] = system: Staphylococcus aureus; test: Antimicrobial activity against Staphylococcus aureus UFPEDA 01 at 300 ug/disk after 24 hrs by disk diffusion method; settings: UFPEDA 01, 24 h, read-out: IZ; outline: as §1
# [36] = system: Escherichia coli; test: Antimicrobial activity against Escherichia coli UFPEDA 224 at 10 ug/disk after 24 hrs by disk diffusion method; settings: UFPEDA 224, 24 h, read-out: IZ
# Outline: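 Preliminary screen: 6 mm paper disks bearing the agent placed on agar plates inoculated with a standardized microbial suspension. Negative control was DMSO-only disks. Inhibition zones are means of n = 3; no zone or a mean zone below 7 mm was scored as no sensitivity.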
# [37] = system: Enterococcus faecalis; test: Antimicrobial activity against Enterococcus faecalis UFPEDA 138 at 10 ug/disk after 24 hrs by disk diffusion method; settings: UFPEDA 138, 24 h, read-out: IZ
# [38] = system: Micrococcus luteus; test: Antimicrobial activity against Micrococcus luteus UFPEDA 06 at 10 ug/disk after 24 hrs by disk diffusion method; settings: UFPEDA 06, 24 h, read-out: IZ
# [39] = system: Bacillus subtilis; test: Antimicrobial activity against Bacillus subtilis UFPEDA 16 at 10 ug/disk after 24 hrs by disk diffusion method; settings: UFPEDA 16, 24 h, read-out: IZ
# [40] = system: Staphylococcus aureus; test: Antimicrobial activity against Staphylococcus aureus UFPEDA 01 at 10 ug/disk after 24 hrs by disk diffusion method; settings: UFPEDA 01, 24 h, read-out: IZ
SMILES,zone of inhibition at 300 µg/disc [1] [mm],MIC [2] [µg/mL],zone of inhibition at 300 µg/disc [3] [mm],MIC [4] [µg/mL],zone of inhibition at 300 µg/disc [5] [mm],MIC [7] [µg/mL],MIC [9] [µg/mL],MIC [12] [µg/mL],MIC [13] [µg/mL],MIC [14] [µg/mL],MIC [17] [µg/mL],MIC [20] [µg/mL],MIC [26] [µg/mL],MIC [27] [µg/mL],MIC [28] [µg/mL],MIC [29] [µg/mL],MIC [31] [µg/mL],MIC [32] [µg/mL],MIC [33] [µg/mL],MIC [34] [µg/mL],other results
O=C1NC(=S)/C(=C/c2ccc(Cl)c(Cl)c2)S1,27,4,14,4,< 7,4,4,2,16,32,8,4,2,16,4,2,4,2,8,2,MIC [6]: 32 µg/mL; inhibition of growth at 1.25 µg/mL [8]: 9.18%; zone of inhibition at 300 µg/disc [10]: < 7 mm; inhibition of growth at 10 µg/mL [11]: 43.3%; inhibition of growth at 1.25 µg/mL [15]: -5.45%; zone of inhibition at 300 µg/disc [16]: 27 mm; zone of inhibition at 300 µg/disc [18]: 20 mm; inhibition of growth at 2.5 µg/mL [19]: 19.4%; inhibition of growth at 5 µg/mL [21]: 11%; zone of inhibition at 300 µg/disc [22]: 20 mm; inhibition of growth at 10 µg/mL [23]: 16.4%; inhibition of growth at 5 µg/mL [24]: 35.8%; inhibition of growth at 2.5 µg/mL [25]: 5.03%; zone of inhibition at 300 µg/disc [30]: < 7 mm; zone of inhibition at 300 µg/disc [35]: 25 mm
O=C1NC(=S)/C(=C/c2cc(Cl)cc(Cl)c2Cl)S1,< 7,4,< 7,2,< 7,2,2,2,4,32,2,4,2,4,4,2,2,2,4,2,MIC [6]: 64 µg/mL; inhibition of growth at 1.25 µg/mL [8]: 14.2%; zone of inhibition at 300 µg/disc [10]: < 7 mm; inhibition of growth at 10 µg/mL [11]: 40.5%; inhibition of growth at 1.25 µg/mL [15]: 12.6%; zone of inhibition at 300 µg/disc [16]: 21 mm; zone of inhibition at 300 µg/disc [18]: < 7 mm; inhibition of growth at 2.5 µg/mL [19]: 33%; inhibition of growth at 5 µg/mL [21]: 22.8%; zone of inhibition at 300 µg/disc [22]: 19 mm; inhibition of growth at 10 µg/mL [23]: 23.5%; inhibition of growth at 5 µg/mL [24]: 39.7%; inhibition of growth at 2.5 µg/mL [25]: 21.8%; zone of inhibition at 300 µg/disc [30]: < 7 mm; zone of inhibition at 300 µg/disc [35]: 16 mm
O=C1NC(=S)/C(=C/c2c(Cl)cccc2Cl)S1,20,8,15,4,< 7,8,8,8,16,4,16,4,4,16,16,4,4,8,8,4,MIC [6]: 32 µg/mL; inhibition of growth at 1.25 µg/mL [8]: 4.36%; zone of inhibition at 300 µg/disc [10]: < 7 mm; inhibition of growth at 10 µg/mL [11]: 32.8%; inhibition of growth at 1.25 µg/mL [15]: -9.16%; zone of inhibition at 300 µg/disc [16]: 18 mm; zone of inhibition at 300 µg/disc [18]: 17 mm; inhibition of growth at 2.5 µg/mL [19]: 7.7%; inhibition of growth at 5 µg/mL [21]: -2.39%; zone of inhibition at 300 µg/disc [22]: < 7 mm; inhibition of growth at 10 µg/mL [23]: 8.73%; inhibition of growth at 5 µg/mL [24]: 10.3%; inhibition of growth at 2.5 µg/mL [25]: -4.24%; zone of inhibition at 300 µg/disc [30]: < 7 mm; zone of inhibition at 300 µg/disc [35]: 20 mm
CC1(C)S[C@@H]2[C@H](NC(=O)[C@H](N)c3ccccc3)C(=O)N2[C@H]1C(=O)O [AMPICILLIN],–,≤ 1,–,64,–,32,2,2,2,64,2,2,2,2,2,≤ 1,≤ 1,≤ 1,2,≤ 1,zone of inhibition at 10 µg/disc [36]: 20 mm; zone of inhibition at 10 µg/disc [37]: 24 mm; zone of inhibition at 10 µg/disc [38]: 45 mm; zone of inhibition at 10 µg/disc [39]: 28 mm; zone of inhibition at 10 µg/disc [40]: 38 mm
